In publication PMC8906099 (Current Research in Parasitology & Vector-borne Diseases, 2021):
In brackets after ≈: the same amount, converted by molar mass. Where two headings read alike, the source gives them in different places.

Tests used:
[1] = test system: trypomastigotes of T. cruzi (Sylvio X10/4 strain); assay: Trypanocidal activity against trypomastigotes; format: cell-based; conditions: Trypanosoma cruzi, 72 h, read-out: IC50 ± SD, trypomastigotes
In short: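 Sylvio X10/4 trypomastigotes were taken from amastigote culture supernatant and seeded at 1 × 10^6 per well. Test compound was added at 0.19–100 μM (0.1% DMSO), with benznidazole (0.019–10 μM) and DMSO controls. Incubation was 72 h at 37 °C, 5% CO2. Viability was read with resazurin (40 μM in PBS), fluorescence 530/630 nm. IC50 came from sigmoid dose–response fits.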

[2] = test system: amastigotes of T. cruzi Brazil strain; assay: Trypanocidal activity against intracellular amastigotes in C2C12 cells; format: cell-based; conditions: Trypanosoma cruzi, C2C12, 72 h, read-out: IC50 ± SD, amastigotes
In short: (§1)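 Trypomastigotes from C2C12 co-culture (DMEM, 10% FBS, 25 mM HEPES, pH 7.2) were seeded with C2C12 cells at a 1:15 infection rate. Test compound (0.19–100 μM, 2-fold, 0.1% DMSO) was added at the start. After 72 h at 37 °C, 5% CO2, cells were stained with DAPI 2 h and imaged confocally. Amastigote and host nuclei were told apart by size. IC50 came from sigmoid fits of the infection ratio normalised to controls. Mean ± SD, three experiments in triplicate.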

[3] = test system: amastigotes of T. cruzi CA-I/72 strain; assay: as above; format: cell-based; conditions: Trypanosoma cruzi, C2C12, 72 h, read-out: IC50 ± SD, amastigotes
In short: as §1

[4] = test system: amastigotes of T. cruzi Sylvio X10/4 strain; assay: as above; format: cell-based; conditions: Trypanosoma cruzi, C2C12, 72 h, read-out: IC50 ± SD, amastigotes
In short: as §1

[5] = test system: amastigotes of T. cruzi Sylvio X10/7 strain; assay: as above; format: cell-based, Trypanosoma cruzi
In short: as §1

[6] = test system: intracellular amastigotes of T. cruzi CA-I/72 strain; assay: Time-course study against intracellular amastigotes; format: cell-based; conditions: Trypanosoma cruzi
In short: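 CA-I/72 trypomastigotes were incubated with C2C12 cells for 48 h to form intracellular amastigotes. Test compound was then added (0.19–100 μM, 2-fold, 0.1% DMSO), with benznidazole and DMSO controls. Incubation ran 8, 12, 24 or 48 h at 37 °C, 5% CO2. Growth inhibition was read by DAPI high-content imaging. IC50 came from sigmoid fits of the normalised infection ratio. Time trend was tested by linear regression and ANOVA.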

[7] = Time-course cytotoxicity in infected C2C12 cells; format: cell-based, murine; conditions: mouse
In short: (§2)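 This uses the CA-I/72 time-course infection format: a 48 h pre-infection of C2C12 cells, then test compound at 0.19–100 μM for 8, 12, 24 or 48 h, with DAPI imaging. Host viability was the total host cell count divided by the mean count of 0.1% DMSO controls. CC50 came from sigmoid fits. SI = CC50/IC50 against amastigotes at the matching time.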

[8] = Cytotoxicity in infected C2C12 cells after 72 h; format: cell-based, murine; conditions: mouse
In short: (§3)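 C2C12 cells were infected with trypomastigotes (1:15) together with test compound (0.19–100 μM, 0.1% DMSO) for 72 h at 37 °C, 5% CO2. Host nuclei were counted by DAPI high-content imaging. Viability was the cell count relative to the DMSO-control mean. CC50 came from sigmoid fits. SI = CC50/IC50 against intracellular amastigotes of the same strain at 72 h.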

infected C2C12 cells = assay: Cytotoxicity in infected C2C12 cells after 72 h; format: cell-based, murine; conditions: 72 h
In short: as §3

[9] = Cytotoxicity in non-infected cells; format: cell-based, murine; conditions: mouse, non-infected C2C12 cells
In short: (§4)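 Non-infected C2C12 cells (5 × 10^4 per well) were plated for 24 h. Test compound (0.19–100 μM, 2-fold, 0.1% DMSO) was then added for 72 h at 37 °C. Controls were untreated, DMSO 0.4% and Triton 15%. After a PBS wash, MTT (2 mg/ml) was added for 4 h, and absorbance was read at 450 nm (reference 620 nm). CC50 came from sigmoid fits. SI = CC50/IC50 against CA-I/72 amastigotes at 72 h.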

non-infected C2C12 cells = assay: Cytotoxicity in non-infected cells; format: cell-based, murine; conditions: non-infected C2C12 CC50 / IC50 amastigotes CA-I/72 strain, 72 h
In short: as §4

[10] = Cytotoxicity in non-infected cells; format: cell-based, monkey; conditions: monkey, non-infected LLC-MK2 cells
In short: (§5)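 LLC-MK2 monkey kidney cells, grown in RPMI with 10% FBS at 37 °C and 5% CO2, were plated and after 24 h exposed to test compound (0.19–100 μM, 2-fold dilutions, 0.1% DMSO) for 72 h at 37 °C. Controls were untreated cells, 0.4% DMSO and 15% Triton. After a PBS wash, MTT (2 mg/ml) was added for 4 h, and absorbance read at 450/620 nm. SI is CC50 divided by the 72 h CA-I/72 intracellular amastigote IC50.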

[11] = test system: non-infected LLC-MK2 cells; assay: Cytotoxicity in non-infected cells; format: cell-based, monkey; conditions: non-infected LLC-MK2 CC50 / IC50 amastigotes CA-I/72 strain, 72 h
In short: as §5

[12] = test system: several Streptococcus species; conditions: ref Vieira et al., 2018; cited from earlier work
[13] = test system: C2C12 cells infected with intracellular amastigotes of T. cruzi (CA-I/72 strain); assay: Time-course cytotoxicity in infected C2C12 cells; format: cell-based, murine; conditions: infected C2C12 vs amastigotes CA-I/72, time-course, 48 h
In short: as §2

[14] = Trypanosoma cruzi, C2C12, 72 h, read-out: IC50 ± SD, amastigotes, Sylvio X10/7 strain, 72 h incubation
[15] = read-out: IC50 over the incubation times evaluated
[16] = C2C12 cells infected with T. cruzi Brazil strain
[17] = C2C12 cells infected with T. cruzi CA-I/72 strain
[18] = C2C12 cells infected with T. cruzi Sylvio X10/4 strain
[19] = C2C12 cells infected with T. cruzi Sylvio X10/7 strain
[20] = infected C2C12, Sylvio X10/4 strain
[21] = infected C2C12, Sylvio X10/7 strain

Row | Compound | IC50 [1] | IC50 [2] | IC50 [3] | IC50 [4] | IC50 [5, 14] | IC50 ([6]; 8 h, read-out: IC50 ± SD) | IC50 ([6]; 12 h, read-out: IC50 ± SD) | IC50 ([6]; 24 h, read-out: IC50 ± SD) | IC50 ([6]; 48 h, read-out: IC50 ± SD) | CC50 at 8 h [7] | CC50 at 12 h [7] | CC50 at 24 h [7] | CC50 at 48 h [7] | CC50 at 72 h [8, 16] | CC50 at 72 h [8, 17] | CC50 at 72 h [8, 18] | CC50 at 72 h [8, 19] | SI (CC50/IC50) (infected C2C12 cells; infected C2C12, CA-I/72 strain) | SI (CC50/IC50) (infected C2C12 cells; [21]) | CC50 at 72 h [9] | further results
1 | COc1ccc(/C=C/C(=O)/C=C/c2ccc(OC)cc2)cc1 [DBA 2, (1E,4E)-1,5-bis(4-methoxyphenyl)penta-1,4-dien-3-one] | 29.8 ± 2.12 µM | 51.6 ± 4.9 µM | 17.5 ± 1.06 µM | 46.6 ± 0.48 µM | 0.48 ± 0.02 µM | > 100 µM | > 100 µM | > 100 µM | > 100 µM | 40.7 ± 1.07 µM | 3.03 ± 0.79 µM | 0.33 ± 0.41 µM | 0.02 ± 0.03 µM | 5.15 ± 0.13 µM | 4.3 ± 1.22 µM | 2.54 ± 1.86 µM | 0.9 ± 1.2 µM | 0.24 | 1.87 | 35.5 ± 0.5 µM | IC50 [6, 15]: > 100 µM; SI (CC50/IC50) (infected C2C12 cells; infected C2C12, Brazil strain): 0.10; SI (CC50/IC50) (infected C2C12 cells; [20]): 0.05; SI (CC50/IC50) (non-infected C2C12 cells): 2.03; CC50 at 72 h [10]: 31.4 ± 1.2 µM; SI (CC50/IC50) [11]: 1.79; MIC [12]: 100 µg/mL (≈ 340 µM)
2 | COc1cc(OC)c(/C=C/C(=O)/C=C/c2c(OC)cc(OC)cc2OC)c(OC)c1 [DBA 4, (1E,4E)-1,5-bis-(2,4,6-trimethoxyphenyl)penta-1,4-dien-3-one] | > 100 µM | > 100 µM | 5.01 ± 1.14 µM | > 100 µM | 33.1 µM | > 100 µM | > 100 µM | > 100 µM | 34.5 ± 0.94 µM | > 100 µM | 60.4 ± 1.11 µM | 2.98 ± 0.24 µM | 0.66 ± 0.29 µM | 0.09 ± 0.11 µM | 0.6 ± 0.16 µM | 0.11 ± 0.1 µM | 0.37 ± 0.14 µM | 0.12 | 0.01 | 53.7 ± 1.26 µM | IC50 ([5]; read-out: IC50 ± SD, amastigotes, Sylvio X10/7 strain, 72 h incubation): 33.1 ± 2.05 µM; SI (CC50/IC50) [13]: 0.01; SI (CC50/IC50) (non-infected C2C12 cells): > 10; SI (CC50/IC50) (non-infected C2C12 cells; listed as 4): 10.71; CC50 at 72 h [10]: 50.1 ± 7.92 µM; SI (CC50/IC50) [11]: ≥ 10; SI (CC50/IC50) ([11]; listed as 4): 10.00
3 | O=C(/C=C/c1ccc(Cl)cc1)/C=C/c1ccc(Cl)cc1 [DBA 5, (1E,4E)-1,5-bis-(4-chlorophenyl)penta-1,4-dien-3-one] | 73.7 ± 2.08 µM | 6.37 ± 0.03 µM | 33.6 ± 1.39 µM | 56.9 ± 1.86 µM | 25.3 ± 1.34 µM | > 100 µM | > 100 µM | > 100 µM | > 100 µM | 93.29 ± 0.42 µM | 10.6 ± 1.26 µM | 0.3 ± 0.02 µM | 0.2 ± 0.01 µM | 12.4 ± 2.29 µM | 15.5 ± 1.25 µM | 11.8 ± 7.74 µM | 4.06 ± 2.31 µM | 0.45 | 0.16 | 38.3 ± 1.69 µM | IC50 [6, 15]: > 100 µM; SI (CC50/IC50) (infected C2C12 cells; [20]): 0.20; SI (CC50/IC50) (non-infected C2C12 cells): 1.13; CC50 at 72 h [10]: 38.1 ± 1.81 µM; SI (CC50/IC50) [11]: 1.13; MIC [12]: 100 µg/mL (≈ 330 µM)
